Results as given in ChEMBL document CHEMBL1671807, “Structure-activity relations on [1-(3,5-difluoro-4-hydroxyphenyl)-1H-pyrrol-3-yl]phenylmethanone. The effect of methoxy substitution on aldose reductase inhibitory activity and selectivity” (Bioorg Med Chem, 2011).

What was measured:
[1] = organism: Rattus norvegicus; test: Selectivity index, ratio of IC50 for rat kidney ALR1 to IC50 for rat lens ALR2; assay type: tissue-based; conditions: Lens of camera-type eye
Procedure, shortened: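 Ratio of IC50 values: rat kidney enzyme assayed with D-glucuronate at 37 °C, rat lens enzyme with D,L-glyceraldehyde at 30 °C. Both read as NADPH consumption at 340 nm, five compound concentrations, IC50 from the linear part of the log dose–response curve, triplicate.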

[2] = Inhibition of rat kidney ALR1
Procedure, shortened: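 Enzyme partially purified from Fischer-344 rat kidney by ammonium sulfate fractionation (40/50/75%) and DEAE treatment, with no detectable ALR2 activity. NADPH consumption followed at 340 nm with D-glucuronate substrate at 37 °C. Compounds in 10% aqueous NaHCO3, five concentrations. IC50 from least-squares fit of the linear part of the log dose–response; triplicate.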

[3] = target: Aldo-keto reductase family 1 member B1 (Rattus norvegicus, UniProt P07943); test: Inhibition of rat lens ALR2; assay type: tissue-based, Lens of camera-type eye
Procedure, shortened: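 Partially purified rat lens enzyme (water homogenate, supernatant after 40% ammonium sulfate). NADPH consumption read at 340 nm with D,L-glyceraldehyde as substrate at 30 °C. Compounds dissolved in 10% aqueous NaHCO3 and tested at five concentrations. IC50 from least-squares fit of the linear part of the log dose–response curve; triplicate.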

[4] = Inhibition of glucose-induced sorbitol accumulation in rat lens at 100 uM (Rbv = 643.5+/-133 nmol/g); assay type: functional, Lens of camera-type eye
[5] = Antioxidant activity assessed as inhibition of AAPH-induced lipid peroxidation of DOPC liposomes; assay type: functional
Procedure, shortened: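 Unilamellar DOPC liposomes, 0.8 mM final, in 20 mM phosphate buffer pH 7.4, incubated with compound at 10–300 µM and AAPH (10 mM final) at 50 °C for 80 min. Lipids extracted with CHCl3/MeOH 2:1 containing 0.05% BHT. Hydroperoxides read by the thiocyanate method at 500 nm against a cumene hydroperoxide calibration. IC50 from the linear part of the semilog inhibition plot; triplicate.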

Row | Structure (SMILES) | IC50 [2] | IC50 [3] | IC50 [5] | Ratio IC50 [1] | Activity [4]
1 | O=C(c1ccccc1)c1ccn(-c2ccc(F)c(O)c2F)c1 | 1.61 µM | 1260 nM | – | 1.3 | –
2 | COc1ccc(C(=O)c2ccn(-c3cc(F)c(O)c(F)c3)c2)cc1 | > 100 µM | 24900 nM | – | > 4 | –
3 | COc1ccc(C(=O)c2cccn2-c2cc(F)c(O)c(F)c2)cc1 | 27.8 µM | 390 nM | 35.8 µM | 71.6 | 203.5 nmol/g
4 | COc1cccc(C(=O)c2ccn(-c3cc(F)c(O)c(F)c3)c2)c1 | 51.8 µM | 9930 nM | – | 5.2 | –

Continued, in another order:

Row | IC50 [2] | IC50 [3] | IC50 [5] | Structure (SMILES) | Ratio IC50 [1] | Activity [4]
5 | 13.4 µM | – | – | O=C(c1ccccc1)c1ccn(-c2cc(F)c(O)c(F)c2)c1 | 33.8 | –
6 | 23.5 µM | 1180 nM | – | COc1cccc(C(=O)c2cccn2-c2cc(F)c(O)c(F)c2)c1 | 19.9 | –
7 | 4.6 µM | 1060 nM | – | O=C(c1ccccc1)c1cccn1-c1cc(F)c(O)c(F)c1 | 4.3 | –
